Measured values: ChEMBL document CHEMBL4033654, “Ortho group activation of a bromopyrrole ester in Suzuki-Miyaura cross-coupling reactions: Application to the synthesis of new microtubule depolymerizing agents with potent cytotoxic activities” (Bioorg Med Chem, 2017)
Activity calls are given as the source filed them. The rule behind the calls is not given here.

Experiments:
[1] = tested on: HeLa; experiment: Antiproliferative activity against human HeLa cells expressing wild type beta3 tubulin after 48 hrs by SRB assay; format: functional, cell-based
Summary of the method: (§1)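 Cell growth measured by sulforhodamine B assay across a concentration range. IC50 is taken from the dose-response curves, as mean ± SD of at least 3 independent experiments, each run in triplicate. HeLa WT-βIII cells express βIII tubulin. SK-OV-3 MDR-1-M6/6 cells are the P-glycoprotein-expressing isogenic partner of parental SK-OV-3.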

[2] = Antiproliferative activity against human SKOV3-MDR1-M6/6 cells after 48 hrs by SRB assay; format: functional, cell-based; conditions: SKOV3-MDR1-M6/6, 48 h; summary of the method: as §1
[3] = tested on: MDA-MB-435; experiment: Antiproliferative activity against human MDA-MB-435 cells after 48 hrs by SRB assay; format: functional, cell-based; conditions: MDA-MB-435, 48 h; summary of the method: as §1
[4] = tested on: HeLa; experiment: Resistance index, ratio of IC50 for human HeLa cells expressing wild type beta3 tubulin to IC50 for human HeLa cells; format: functional
Summary of the method: (§2)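 Relative resistance is the SRB IC50 in the expressing line divided by the IC50 in the isogenic parental line. The pairs are HeLa WT-βIII over HeLa (βIII tubulin) and SK-OV-3 MDR-1-M6/6 over SK-OV-3 (P-glycoprotein).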

[5] = Resistance index, ratio of IC50 for human SKOV3-MDR1-M6/6 cells to IC50 for human SKOV3 cells; format: functional; summary of the method: as §2
[6] = tested on: SK-OV-3; experiment: Antiproliferative activity against human SKOV3 cells after 48 hrs by SRB assay; format: functional, cell-based; conditions: SK-OV-3, 48 h; summary of the method: as §1
[7] = tested on: HeLa; experiment: Antiproliferative activity against human HeLa cells after 48 hrs by SRB assay; format: functional, cell-based; summary of the method: as §1
[8] = Induction of tubulin depolymerization in rat A-10 cells after 18 hrs by indirect immunofluorescence method; format: cell-based
Summary of the method: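 A-10 cells exposed to a wide range of concentrations. Microtubules stained by indirect immunofluorescence, with nuclei counterstained. The percentage of depolymerized cellular microtubules is estimated visually. EC50, the concentration giving 50% loss of cellular microtubules, is found by linear regression.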

[9] = tested on: Mus musculus; experiment: Toxicity in athymic nude mouse xenografted with human MDA-MB-435 cells assessed as overt toxicity at 75 mg/kg, ip administered daily for 9 days measured on day 14; format: organism-based; conditions: in vivo, 216 h
Summary of the method: (§3)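 Six-week-old female athymic nude mice implanted bilaterally with MDA-MB-435 cells. Dosing starts when tumors average 200 mm3. Drug given at 75 mg/kg/dose i.p. daily on days 0–8, solubilized in 2:1 Tween80:DMSO and diluted into PBS. Mice weighed twice weekly. On day 14, tumors excised and weighed and compared with control by unpaired two-tailed Student's t-test. Tumor volumes analysed by 2-way ANOVA with Dunnett's test.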

[10] = tested on: MDA-MB-435; experiment: Antitumor activity against human MDA-MB-435 cells xenografted in athymic nude mouse assessed as reduction in mean tumor mass at 75 mg/kg, ip administered daily for 9 days measured on day 14; format: functional, organism-based; summary of the method: as §3
[11] = tested on: MDA-MB-435; experiment: Antitumor activity against human MDA-MB-435 cells xenografted in athymic nude mouse assessed as tumor growth inhibition at 75 mg/kg, ip administered daily for 9 days measured on day 14; format: functional, organism-based; summary of the method: as §3
[12] = tested on: MDA-MB-435; experiment: Antitumor activity against human MDA-MB-435 cells xenografted in athymic nude mouse assessed as tumor growth inhibition at 20 mg/kg, ip administered on day 2,4,6,8, and 11 measured on day 14; format: functional, organism-based
Summary of the method: (§4)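 Female athymic nude mice, six weeks old, bearing bilateral MDA-MB-435 xenografts averaging 200 mm3 at the start of treatment. […] Body weight recorded twice weekly through day 14. Tumor volumes analysed by 2-way ANOVA with Dunnett's post-hoc test.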

[13] = tested on: Mus musculus; experiment: Toxicity in athymic nude mouse xenografted with human MDA-MB-435 cells assessed as body weight loss at 20 mg/kg, ip administered on day 2, 4, 6, 8 and 11 measured on day 14; format: organism-based; conditions: in vivo; summary of the method: as §4

SMILES	IC50 [1] [nM]	IC50 [2] [nM]	IC50 [3] [nM]	Ratio IC50 [4]	Ratio IC50 [5]	IC50 [6] [nM]	IC50 [7] [nM]	EC50 [8] [nM]	Activity [9]	Activity [10]	TGI [11]	TGI [12]	Activity [13] [%]
CCOC(=O)c1[nH]c(C#N)c(-c2ccc(OC)c(OC)c2OC)c1Br	26.1	42.2	19.6	1.3	1.6	26.2	20.6	88					
CCOC(=O)c1[nH]c(Cl)c(-c2ccc(OC)c(OC)c2OC)c1Cl	140	140	116	1.1	0.67	210	131	1000					
CCOC(=O)c1[nH]c(C=NO)c(-c2ccc(OC)c(OC)c2OC)c1Br (mixture of isomers)	4.1	6.6	2.7	0.9	1.2	5.3	5	9.2	Non-Toxic	Active	Active		
CC(=O)O[C@H]1C(=O)[C@@]2(C)[C@H]([C@H](OC(=O)c3ccccc3)[C@]3(O)C[C@H](OC(=O)[C@H](O)[C@@H](NC(=O)c4ccccc4)c4ccccc4)C(C)=C1C3(C)C)[C@]1(OC(C)=O)CO[C@@H]1C[C@@H]2O [PACLITAXEL]	21.1	2330	2				1.5					Active	2.5
CCOC(=O)c1[nH]c(/C=N\O)c(-c2ccc(OC)c(OC)c2OC)c1Br	31.3	49.6	25.3	1.1	1.5	33.7	29.4	108					
CCOC(=O)c1[nH]c(/C=N/O)c(-c2ccc(OC)c(OC)c2OC)c1Br	25	41.6	14	1.4	1.8	23.1	18	56					
CCOC(=O)c1[nH]c(Br)c(-c2ccc(OC)c(OC)c2OC)c1Br	15.7	10.6	10.4	1.2	0.7	15.2	12.9	37					
